The values that follow come from ChEMBL document CHEMBL3044706, “Lignans and neolignans from Brassica fruticulosa: effects on seed germination and plant growth” (2003).

Assay [1] deals with Solanum lycopersicum. The assay can be described thus: Effect on seed germination in Solanum lycopersicum (tomato) at 10^-4 to 10^-9 M after 5 days relative to control. The format is functional, organism-based. An outline of the steps:
(§1)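 Seeds (cress 3 days, tomato 5 days, onion 7 days), 25 per 90 mm Petri dish on one Whatman No. 1 filter paper, with 5 mL test solution in 10 mM MES pH 6 (10^-4 M, diluted to 10^-9 M). Dishes were sealed and kept at 25 °C in the dark. Germination was scored daily, then root/shoot lengths were taken after freezing at -20 °C. Four replicates, expressed as % difference from control, with t-test.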

In assay [2] the test system is Lactuca sativa. The assay can be described thus: Effect on root elongation in Lactuca sativa (lettuce) at 10^-4 to 10^-9 M after 5 days relative to control. The format is functional, organism-based. The method, boiled down: (§2)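 Lettuce seeds, 25 per 50 mm Petri dish on one Whatman No. 1 filter paper, with 2.5 mL test solution in 10 mM MES pH 6 (10^-4 M, diluted to 10^-9 M). Dishes were Parafilm-sealed and kept at 25 °C in the dark. Germination was scored daily for 5 days, then root/shoot lengths were measured on plants frozen at -20 °C. Four replicates, expressed as % difference from parallel control, with Student's t-test.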

In assay [3] the test system is Allium cepa. Nature of the assay: Stimulation of shoot elongation in Allium cepa (onion) at 10^-4 to 10^-9 M after 7 days relative to control. The format is functional, organism-based. An outline of the steps: as §1
Assay [4] relates to Solanum lycopersicum. The assay can be described thus: Effect on root elongation in Solanum lycopersicum (tomato) at 10^-4 to 10^-9 M after 5 days relative to control. The format is functional, organism-based. An outline of the steps:
as §1

In assay [5] the test system is Allium cepa. Nature of the assay: Inhibition of shoot elongation in Allium cepa (onion) at 10^-4 to 10^-9 M after 7 days relative to control. The format is functional, organism-based. The method, boiled down:
as §1

Assay [6] has as its system Allium cepa. The assay can be described thus: Effect on seed germination in Allium cepa (onion) at 10^-4 to 10^-9 M after 7 days relative to control. The format is functional, organism-based. An outline of the steps:
as §1

Assay [7] has as its system Lactuca sativa. The assay can be described thus: Inhibition of shoot elongation in Lactuca sativa (lettuce) at 10^-4 to 10^-9 M after 5 days relative to control. The format is functional, organism-based. The method, boiled down: as §2
Assay [8] has as its system Lactuca sativa. The assay can be described thus: Stimulation of shoot elongation in Lactuca sativa (lettuce) at 10^-4 to 10^-9 M after 5 days relative to control. In kind it is functional, organism-based. An outline of the steps:
as §2

In assay [9] the test system is Allium cepa. The assay can be described thus: Stimulation of root elongation in Allium cepa (onion) at 10^-4 to 10^-9 M after 7 days relative to control. The format is functional, organism-based. The method, boiled down:
as §1

The subject of assay [10] is Solanum lycopersicum. The assay can be described thus: Inhibition of shoot elongation in Solanum lycopersicum (tomato) at 10^-4 to 10^-9 M after 5 days relative to control. In kind it is functional, organism-based. An outline of the steps:
as §1

The subject of assay [11] is Solanum lycopersicum. The assay can be described thus: Stimulation of shoot elongation in Solanum lycopersicum (tomato) at 10^-4 to 10^-9 M after 5 days relative to control. In kind it is functional, organism-based. The method, boiled down:
as §1

Assay [12] concerns Lactuca sativa. Nature of the assay: Inhibition of seed germination in Lactuca sativa (lettuce) at 10^-4 to 10^-9 M after 5 days relative to control. In kind it is functional. An outline of the steps: as §2
In assay [13] the test system is Lactuca sativa. Nature of the assay: Inhibition of seed germination in Lactuca sativa (lettuce) at 10^-9 M after 5 days relative to control. In kind it is functional. The conditions noted are these: 120 h. An outline of the steps:
as §2

Assay [14] has as its system Lepidium sativum. Nature of the assay: Effect on seed germination in Lepidium sativum at 10^-4 to 10^-9 M after 3 days relative to control. The format is functional, organism-based. An outline of the steps: as §1
Assay [15] deals with Lepidium sativum. The assay can be described thus: Inhibition of shoot elongation in Lepidium sativum at 10^-4 to 10^-9 M after 3 days relative to control. The format is functional. The method, boiled down:
as §1

In assay [16] the test system is Lepidium sativum. Nature of the assay: Effect on root elongation in Lepidium sativum at 10^-4 to 10^-9 M after 3 days relative to control. The format is functional, organism-based. The method, boiled down:
as §1

Activity calls are given as the source filed them. The calls are words filed in the database; no cut-off is given here.

The inhibition is how much of the control response was suppressed. With `COc1cc([C@@H]2OC[C@H]3[C@@H]2CO[C@H]3c2ccc(O)c(OC)c2)ccc1O`, the outcome in [1], in assay [2], in assay [4] and in assay [6] was inactive. In addition, the result in [3], in assay [8], in [9] and in [11] was Active. The inhibition entry in assay [5], in assay [7] and in assay [10] was “Active” each time.
`COc1cc([C@H](O)[C@@H](CO)Oc2ccc(/C=C/CO)cc2OC)ccc1O` (racemic): the result in [1], in [2], in assay [4] and in [6] was inactive. For the same compound, the outcome in assay [3], in assay [8], in [9] and in assay [11] was Active. The inhibition entry in assay [12], in assay [5], in assay [7] and in assay [10] was “Active” throughout.
As to `COc1cc(C[C@@H](CO)[C@H](CO)Cc2ccc(O)c(OC)c2)ccc1O` [(+)-SECOISOLARICIRESINOL], the outcome in assay [1], in [2], in assay [4] and in assay [6] was inactive. In [13], the inhibition at 0.001 µM turned out to be 50%. For the same compound, the result in [3], in [8], in assay [9] and in assay [11] was Active. Moreover, the inhibition entry in [12], in assay [5], in assay [7] and in [10] was “Active” throughout.
As for `O=C(O)CNCP(=O)(O)O`, the outcome in assay [2] was inactive. The inhibition result in assay [12] was “Active”. Also, in assay [8], the outcome was Active.
With `COc1cc(/C=C/C(=O)O)ccc1Oc1ccc(/C=C/C(=O)O)cc1OC`, the result in [1], in [2], in [4] and in [6] was inactive. In addition, the outcome in assay [3], in assay [8], in [9] and in [11] was Active. The inhibition entry in [5], in assay [7] and in assay [10] was “Active” in each case.
For the compound `CCC(CC)Nc1c([N+](=O)[O-])cc(C)c(C)c1[N+](=O)[O-]`, the result in assay [2] was inactive. Besides, the inhibition result in [12] was “Active”. Moreover, the outcome in assay [8] was Active.
On to `COc1cc([C@@H](O)[C@@H](CO)Oc2c(OC)cc(/C=C/CO)cc2OC)ccc1O`, for which the result in [1], in [2], in assay [4] and in assay [6] was inactive. Also, the result in assay [3], in assay [8], in assay [9] and in [11] was Active. Moreover, the inhibition result in [5], in [7] and in assay [10] was “Active” throughout.
Consider `COc1cc([C@@H]2c3cc(O)c(OC)cc3C[C@H](CO)[C@H]2CO)ccc1O` [(-)-ISOLARICIRESINOL], for which the result in assay [1], in assay [2], in [4], in [14], in assay [6] and in [16] was inactive. Further, the outcome in [9] was inactive. Besides, in assay [13], testing at 0.001 µM gave an inhibition of 50%. In addition, the result in assay [3], in assay [8] and in assay [11] was Active. Also, the inhibition result in assay [12], in [5], in assay [7] and in assay [10] was “Active” throughout. Further, the “inhibition (INH)” value in [15] worked out at 30%.
Turning to `COc1cc([C@@H]2Oc3c(OC)cc(/C=C/CO)cc3[C@H]2CO)ccc1O` [DEHYDROCONIFERYL ALCOHOL], the result in assay [1], in assay [2], in [4], in [14], in assay [6] and in assay [16] was inactive. Further, the result in assay [3], in [8], in [9] and in [11] was Active. Besides, the entries for the “inhibition (INH)” value in assay [12] and in [15] were 70% and 30%, respectively. Besides, the inhibition result in assay [5], in assay [7] and in assay [10] was “Active” each time.
On to `COc1cc([C@@H](O)[C@H]2CO[C@H](c3ccc(O)c(OC)c3)[C@H]2CO)ccc1O`, for which the result in assay [1], in assay [2], in assay [4] and in [6] was inactive. Moreover, the result in [3], in assay [8], in assay [9] and in assay [11] was Active. Further, the inhibition result in assay [5], in [7] and in assay [10] was “Active” throughout.
In the case of `COc1cc([C@H](O)[C@H](CO)Oc2c(OC)cc([C@@H]3OC[C@@H]4[C@H]3CO[C@H]4c3cc(OC)c(O[C@@H](CO)[C@@H](O)c4ccc(O)c(OC)c4)c(OC)c3)cc2OC)ccc1O`, the outcome in assay [1], in assay [2], in assay [4] and in [6] was inactive. Besides, the outcome in [3], in [8], in assay [9] and in assay [11] was Active. Moreover, the inhibition result in assay [12], in assay [5], in assay [7] and in assay [10] was “Active” each time.
Consider `COc1cc(C[C@H]2CO[C@H](c3ccc(O[C@@H](CO)[C@@H](O)c4ccc(O)c(OC)c4)c(OC)c3)[C@H]2CO)ccc1O`, for which the result in assay [1], in assay [2], in assay [4] and in assay [6] was inactive. Further, the outcome in assay [3], in assay [8], in [9] and in [11] was Active. Moreover, the inhibition result in assay [12], in assay [5], in assay [7] and in [10] was “Active” in each case.
As for `COc1cc([C@H](O)[C@@H](CO)Oc2c(OC)cc([C@@H]3Oc4c(OC)cc(/C=C/CO)cc4[C@H]3CO)cc2OC)ccc1O`, the outcome in [1], in assay [2], in assay [4] and in assay [6] was inactive. In addition, the result in [3], in [8], in assay [9] and in [11] was Active. Also, the inhibition result in assay [12], in assay [5], in [7] and in assay [10] was “Active” throughout.
